High-throughput results (PubChem)
The sample as a whole holds a higher share of hits than the screen did.
XBP1 UPR activ: adaptive UPR (XBP1) activation; actives 0.33% (n = 330,000); CHO-XBP1 luciferase reporter, IRE1-XBP1 UPR activation, luminescence; percent of tunicamycin response, DMSO as zero; activation, % at 20 µM;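 active = versus positive control, 20 µM dose yields 30% or more activation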;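 note: 100% = tunicamycin at 10 µg/mL and 0% = DMSO only wells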
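Material: CHO-XBP1 cells stably carrying IRE1-XBP1-driven luciferase reporter / Amount: 1000 cells per well / Compound: 20 µM, 1% DMSO / Times: 6 h treatment, 37 °C / Detection: luciferase luminescence / Measure: % activation of reporter signal versus tunicamycin and DMSO controls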
CHOP inh: blocks CHOP induction under ER stress | CHO-K1 CHOP-promoter luciferase, tunicamycin-induced, 15-18 h | inhibition, % at 10 µM | actives 3.8% (n = 220,000);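 active = compounds that reduced the stress-induced luciferase reporter signal by more than about 70% of percent inhibition, limit read from the data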;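 note: 0% = tunicamycin plus vehicle and 100% = wells without tunicamycin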
FXN GAA850 act: frataxin GAA850 promoter activation; activation, % at 6 µM; actives 0.56% (n = 360,000); AID 540364; HEK293 lucGAA850 FXN promoter luciferase reporter, 24 h; percent of 10 µM SAHA response;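 active = activation above the average of all compounds screened plus 3 SD, cutoff fixed separately per campaign, cut at about 7.5% in these data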;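 note: 0% = DMSO wells and 100% = 10 µM SAHA wells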
UPR CHOP act: apoptotic UPR (CHOP) activation; CHO-CHOP luciferase reporter, luminescence; percent of tunicamycin response over DMSO baseline; activation, % at 10 µM; actives 0.34% (n = 330,000); AID 449763;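 active = at 10 µM dose, activation of 40% or more, normalized to positive control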;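 note: 100% = tunicamycin at 10 µg/mL and 0% = DMSO alone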
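Test system: CHO-CHOP cells, stable luciferase reporter of PERK-eIF2a-CHOP signalling | Quantity: 500 CHO-CHOP cells per well | Buffer or medium: F12 plus 10% serum | Compound dosing: 10 µM single point, 0.5% DMSO | Schedule: 6 h compound treatment, 37 °C | Signal: Luciferase luminescence | Control set: Tunicamycin high control, DMSO low control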
GAA30 FXN cntr: counter-screen for GAA850 frataxin promoter activators: GAA30 promoter activation; shares compounds with FXN GAA850 act; HEK293 lucGAA30 FXN promoter luciferase, 24 h; DMSO = 0%, 5 µM ipriflavone = 100%; activation, % at 6 µM; actives 66% (n = 1,900); AID 588350;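 active = mean activation above the mean of solvent-only control wells plus 3 SD, cut at about 22% in these data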;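 note: counterscreen of GAA850 promoter hits where activity marks nonselective or luminescence artifacts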
FXN GAA850 conf: GAA850 FXN promoter activation confirmation | activation, % at 6 µM | shares compounds with FXN GAA850 act | HEK293 lucGAA850 FXN promoter luciferase reporter, 24 h; 100% = activation by SAHA | actives 86% (n = 1,900);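 active = mean activation above a set limit taken from the primary screen, cut at about 8% in these data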;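 note: 0% = DMSO wells and 100% = 10 µM SAHA wells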
* = called active by the depositor; / = no result given.

SMILES	XBP1 UPR activ	CHOP inh	FXN GAA850 act	UPR CHOP act	GAA30 FXN cntr	FXN GAA850 conf
Cc1cc(O)c(NC(=O)c2ccc(Br)o2)cc1C	6	29	9.3*	5	91*	27*
Cc1ccc2c(COC(=O)c3ccccc3Cl)cc(=O)oc2c1	7	/	8.5*	12	126*	42*
O=C(N/N=C/c1ccccc1)NC1CCCCC1	6	39	8.6*	3	62*	20*
O=C(NCC1CCCCC1)c1csc([C@@H]2O[C@H](CO)[C@H](O)[C@H](O)[C@H]2O)n1	/	/	-1	/	/	/
COc1ccc(C(=O)N2CCCCC2c2cc(C(=O)NCc3ccc(F)cc3)no2)cc1 (configuration not stated)	/	/	-1	/	/	/
O=C(O)c1ccc(N/N=C/C(Br)=C/c2ccccc2)cc1	2	24	10.0*	4	82*	36*
CCCCN(C(=O)CC1CCCCC1)c1c(N)n(CCCC)c(=O)[nH]c1=O	/	/	-4	/	/	/
Cc1ccc(O)c(NC(=O)C2CCCCC2)c1	-1	18	3	3	/	/
CCOC(=O)c1c(CSc2ccccc2)n(C)c2cc(Br)c(O)c(CN(C)C)c12	2	-3	19*	4	11	12*
NC(=O)c1ccccc1NC(=O)CSc1nc2ccccc2c(=O)[nH]1	-3	/	0	0	/	/
COc1ccccc1Oc1ccc(N/C=C/C(=O)c2ccco2)cc1	-3	16	12*	3	83*	34*
CC(NC(=O)COC(=O)c1ccc2c(=O)n3c(nc2c1)CCCCC3)c1ccc(F)cc1 (configuration not stated)	/	/	0	/	/	/
COc1ccc(/C=C2\SC(N3CCCCC3)=NC2=O)cc1OC	5	/	9.5*	5	29*	21*
CN(Cc1ccccc1)c1nc(N)c([N+](=O)[O-])c(Nc2cccc(F)c2)n1	12	44	9.6*	0	27*	17*
O=C(O)Cn1c2ccccc2c2nc3ccccc3nc21	/	/	10*	/	104*	33*
O=[N+]([O-])c1cccc(N/N=C/c2cccc(O)c2O)c1	6	2	8.7*	4	67*	30*
COc1cc(NC(=O)c2ccc(-c3cnn(C)c3)c3ccoc23)cc(OC)c1OC	/	/	-1	/	/	/
CC1CC(=O)NN=C1c1ccc(N(C)C)c([N+](=O)[O-])c1 (configuration not stated)	-2	-32	7.8*	-1	26*	22*
CCc1nc2ccc(C(=O)NCc3ccc(OC)cc3)cn2c1N(CC)CCN(C)C	/	/	-1	/	/	/
O=C(/C=C/Nc1ccc(Oc2ccccc2Cl)cc1)c1ccco1	-2	-16	4	6	/	/
COc1cccc(/C=N/Nc2ccc([N+](=O)[O-])cc2)c1O	5	/	8.1*	4	106*	35*
Cc1cccc(/C=N/NC(=O)c2cccc([N+](=O)[O-])c2)n1	3	-21	12*	2	-39	11*
O=C(Cn1c(=O)oc2ccccc21)Nc1nnc(N2CCCCCC2)s1	0	-33	0	1	/	/
COc1ccc(N2CSC(=S)N(c3ccc(OC)cc3)C2)cc1	/	/	0	/	/	/
C[C@@H]1CN([C@H](C)CO)C(=O)c2cc(Br)cnc2O[C@@H]1CN(C)Cc1ccc(F)cc1	/	/	-3	/	/	/
SMILES	XBP1 UPR activ	CHOP inh	FXN GAA850 act	UPR CHOP act	GAA30 FXN cntr	FXN GAA850 conf
Nc1nc(-c2ccccc2)cc(-c2ccccc2O)n1	-7	35	9.3*	-1	53*	48*
CCOC(=O)c1c(CN2CCCCC2)n(C)c2cc(Br)c(O)c(CN(C)C)c12	1	10	0	1	/	/
CC1CCN(c2nnc(NC(=O)Cn3c(=O)oc4ccccc43)s2)CC1	-3	35	15*	0	8	2
COc1ccc(/C=N/NC(=O)C(C)n2nnc3ccccc32)cc1OC (configuration not stated)	8	10	8.5*	1	20	11*
COc1cccc(/C=C2\SC(=S)N(CCC(=O)NC3C=CS(=O)(=O)C3)C2=O)c1 (configuration not stated)	-1	/	10*	2	30*	14*
Cc1cccc(N/N=C/c2ccc(O)c(O)c2O)c1	-1	31	2	0	/	/
COC(=O)c1ccc(C(=O)OC)c(NC2=NS(=O)(=O)c3ccccc32)c1	-1	18	-1	0	/	/
C=CCN(C(=O)c1oc2c(Cl)cc(C)cc2c1C)C1CCS(=O)(=O)C1 (configuration not stated)	-4	/	8.1*	4	102*	40*
Cc1cc2nc(SCC(=O)Nc3ccccc3C(=O)O)[nH]c2cc1C	-6	-21	9.6*	5	62*	18*
Cc1ccc2c(COC(=O)c3ccccc3Br)cc(=O)oc2c1	0	/	4	4	/	/
CC(NC(=O)C1CCCN1C(=O)c1cccs1)c1ccc(Cl)cc1Cl (configuration not stated)	/	/	0	/	/	/
CC(=C/c1ccccc1)/C=N/NC(=O)c1ccc2nc[nH]c2c1	5	-4	4	4	/	/
O=C(N/N=C/C(Br)=C/c1ccccc1)NC1CCCCC1	2	14	9.8*	3	51*	22*
C[C@@]12C(=O)N(CCc3c[nH]c4ccccc34)CC(=O)N1[C@H]1c3ccccc3OC[C@@H]1[C@@H]2c1ccccc1	-2	/	7.7*	2	10	8.5*
COC(=O)c1ccc(NC(=O)CSC2=NCCN2)cc1	-3	14	10.0*	0	34*	16*
O=C(C#Cc1ccccc1)c1ccco1	-9	/	12*	-8	-116	-35
CCOC(=O)c1cc(-c2ccc(N)cc2)sc1N	5	36	2	5	/	/
CCc1nc2cc(NC(=O)C3(C)CCCN(C(C)C)C3)ccc2o1 (configuration not stated)	/	/	1	/	/	/
COc1ccc2c(c1)[C@H]1[C@H](CO2)[C@H](c2ccccc2)[C@]2(C)C(=O)N(CC3CCCO3)CC(=O)N12 (some centres not stated)	-2	/	0	-1	/	/
CC1(C(=O)NS(=O)(=O)c2ccccc2C(F)(F)F)CCN1C(=O)CCc1ccccc1 (configuration not stated)	/	/	-1	/	/	/
